The array DNA melting data of Ke et al. (doi:10.1101/2024.01.08.574731)

Tests used:
[1] = folding enthalpy; higher = less favourable; fluorescence melt of hairpins on a sequencing array, two-state fit; conditions: sodium 0.088 M
Procedure, shortened: (§1)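 Cy3 signals were normalised both to pre-quench Cy3 and to control constructs. They came from library hairpins carrying annealed Cy3 and quencher oligos on a sequenced MiSeq flow cell, imaged in 50 mM Na-HEPES pH 8.0, 25 mM NaCl, in 2.5 °C steps up to 60 °C. Bootstrapped two-state fits gave melting temperature and folding enthalpy, and four replicates were combined by inverse variance. Fitted temperatures were then raised by 9.35 °C to match UV melts.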

[2] = melting temperature; fluorescence melt of hairpins on a sequencing array, two-state fit, raised by 9.35 °C to match UV melts; conditions: sodium 0.088 M
Procedure, shortened: as §1

Sequence | folding enthalpy [1] [kcal/mol] | Tm [2] [°C]
GAAGACGAAAGTCTTTC ((((((....))).))) | -13.1 | 48.1
GAAGACGAAAGTCTTTTC ((((((....)))..))) | -13.4 | 47.1
GAAGACGGAAACGTCTTC (((((((....))))))) | -41.5 | 64.5
GAAGAGACGAAAGTCTTC (((..(((....)))))) | -9.13 | 30.6
GAAGAGCGAAAGCTATTC (((.(((....))).))) | -31 | 50
GAAGAGCGAAAGCTTTTC (((.(((....))).))) | -24.1 | 44.7
GAAGAGGAAACTCTTC ((((((....)))))) | -34.2 | 48.3
GAAGAGGCGAAAGCCTTC (((..(((....)))))) | -8.73 | 33.2
GAAGAGGGAAACCCCTTC ((((.((....)).)))) | -21.2 | 35.7
GAAGATGCGAAAGCATTC (((..(((....)))))) | -10.7 | 29.9
GAAGATGGAAACGTCTTC (((((.(....).))))) | -33.9 | 43.2
GAAGCAGAAATGCTTC ((((((....)))))) | -35.3 | 54.5
GAAGCAGGAAACTGCTCC (.(((((....))))).) | -12.6 | 41.3
GAAGCAGGAAACTGCTTC (((((((....))))))) | -39.9 | 62.2
GAAGCCGAAAGGCGATTC ((((((....)))..))) | -14.9 | 58
GAAGCCGAAAGGCGTTC ((((((....))).))) | -8.99 | 46.7
GAAGCCGAAAGGCTATTC ((((((....)))..))) | -8.63 | 33.7
GAAGCCGAAAGGCTTTTC ((((((....)))..))) | -12 | 54.7
GAAGCCGGAAACGGCCTC ((.((((....)))).)) | -10 | 39.2
GAAGCGGGAAACCGTTTC (((.(((....))).))) | -28.2 | 47.1
GAAGCTGGAAACAACTTC ((((.((....)).)))) | -24.2 | 34.9
GAAGCTGGAAACAGCTCC (.(((((....))))).) | -13.7 | 39
GAAGGAGCGAAAGCTTTC (((..(((....)))))) | -9.13 | 28.4

Sequence | folding enthalpy [1] [kcal/mol] | Tm [2] [°C]
GAAGGCCCGAAAGGGTTC (((..(((....)))))) | -17.4 | 25.5
GAAGGCCGAAAGGCTTC (((.(((....)))))) | -15.6 | 48.7
GAAGGCGAAAGCCACTTC ((((((....)))..))) | -13.1 | 40.6
GAAGGCGAAAGCCATTC ((((((....))).))) | -10.4 | 39.7
GAAGGCGAAAGCCTATTC ((((((....)))..))) | -8.36 | 32.1
GAAGGCGAAAGCCTGTTC ((((((....)))..))) | -9.93 | 47.9
GAAGGCGAAAGCCTTTC ((((((....))).))) | -10.6 | 53.7
GAAGGCGAAAGCCTTTTC ((((((....)))..))) | -11.1 | 51.3
GAAGGGGGAAACCCCTTC (((((((....))))))) | -37 | 61.5
GAAGGGGGAAACCCTTTC (((.(((....))).))) | -18.7 | 41.1
GAAGGTGGAAACGCTTTC (((.(.(....).).))) | -9.77 | 24.2
GAAGTACGAAAGTATTC (((.(((....)))))) | -10.4 | 27.1
GAAGTAGCGAAAGCTTTC (((..(((....)))))) | -9.46 | 30.3
GAAGTCCGAAAGGAGTTC (((.(((....))).))) | -33.7 | 55.2
GAAGTCGGAAACAACTTC (((((.(....).))))) | -27.2 | 33.4
GAAGTGGGAAACCACTTC (((((((....))))))) | -45.4 | 59.9
GAATAACGAAAGTTTTC (((.(((....)))))) | -13.7 | 29.7
GAATACCCGAAAGGGTTC (((..(((....)))))) | -7.33 | 33
GAATACGAAAGTATGTTC ((((((....)))..))) | -14.2 | 32.3
GAATAGCGAAAGCTCTTC (((.(((....))).))) | -19.4 | 38.7
GAATAGGGAAACCCATTC ((((.((....)).)))) | -17.1 | 29.5
GAATATGGAAACATATTC (((((((....))))))) | -35.1 | 48.1
GAATCAGAAATGATTC ((((((....)))))) | -32.9 | 45.6

Sequence | folding enthalpy [1] [kcal/mol] | Tm [2] [°C]
GAATCAGGAAACTGATTC (((((((....))))))) | -42.6 | 55.8
GAATCCCCGAAAGGGTTC (((..(((....)))))) | -14.4 | 31
GAATCCGAAAGGAGATTC ((((((....)))..))) | -18.7 | 36.4
GAATCCGAAAGGAGGTTC ((((((....)))..))) | -10.9 | 26.2
GAATCCGAAAGGATCTTC ((((((....)))..))) | -24.5 | 51.3
GAATCGCGAAAGCGTTTC (((.(((....))).))) | -21.9 | 46.2
GAATCGGAAACGATTC ((((((....)))))) | -36.1 | 55.7
GAATCGGGAAACCGATTC (((((((....))))))) | -40.8 | 63.6
GAATGACGAAAGTCCTTC (((.(((....))).))) | -26.7 | 38.5
GAATGACGAAAGTCTTC (((.(((....)))))) | -16.6 | 34.6
GAATGACGAAAGTCTTTC (((.(((....))).))) | -25.6 | 44.6
GAATGAGGAAACTCACTC ((.((((....)))).)) | -11.2 | 26
GAATGCGAAAGCAATTC ((((((....))).))) | -18.7 | 48.4
GAATGCGAAAGCATTTTC ((((((....)))..))) | -14.6 | 49
GAATGCGGAAACACATTC (((((.(....).))))) | -32.6 | 39.8
GAATGCGGAAACGTATTC ((((.((....)).)))) | -35.2 | 47.6
GAATGGCGAAAGCCTTC (((.(((....)))))) | -11.9 | 41.1
GAATGGGGAAACCCATCC (.(((((....))))).) | -12.7 | 36.5
GAATGTGGAAACACACTC ((.((((....)))).)) | -11.6 | 29.8
GAATGTGGAAACACATTC (((((((....))))))) | -38.6 | 59.4
GAATTAGGAAACCAATTC (((((.(....).))))) | -10.8 | 27.7
GAATTAGGAAACTGATTC ((((.((....)).)))) | -19.8 | 33.7
GAATTTGGAAACAGATTC ((((.((....)).)))) | -25.2 | 33.3

Sequence | folding enthalpy [1] [kcal/mol] | Tm [2] [°C]
GACAAACGAAAGTTGGTC (((.(((....))).))) | -29.9 | 49.6
GACAAAGGAAACCTTGTC (((((.(....).))))) | -29.5 | 36.4
GACAACCGAAAGGTAGTC (((.(((....))).))) | -33 | 51.3
GACAACGAAAGTTGCGTC ((((((....)))..))) | -12.1 | 40.6
GACAACGCGAAAGCGGTC (((..(((....)))))) | -13.7 | 44.9
GACAACGGAAACATTGTC (((((.(....).))))) | -26.3 | 34.6
GACAAGCGAAAGCTGGTC (((.(((....))).))) | -32.4 | 56.4
GACAAGCGAAAGCTGTC (((.(((....)))))) | -23.1 | 56
GACAAGGGAAACCTTGTC (((((((....))))))) | -40.4 | 59.4
GACACAGAAATGTGTC ((((((....)))))) | -28.5 | 56.5
GACACAGGAAACCGTGTC (((((.(....).))))) | -41.1 | 48.4
GACACCACGAAAGTGGTC (((..(((....)))))) | -6.51 | 39
GACACCCGAAAGGGCGTC (((.(((....))).))) | -36.7 | 58.9
GACACCGAAAGGTACGTC ((((((....)))..))) | -14.1 | 35.8
GACACCGAAAGGTTAGTC ((((((....)))..))) | -20.4 | 37.5
GACACCGGAAACAGTGTC (((((.(....).))))) | -28.8 | 44.3
GACACGCCGAAAGGCGTC (((..(((....)))))) | -6.56 | 33.8
GACACTGGAAACAATGTC ((((.((....)).)))) | -33.6 | 31.9
GACACTGGAAACAGTGTC (((((((....))))))) | -37 | 66
GACACTGGAAACGGTGTC (((((.(....).))))) | -38.8 | 52.9
GACAGACGAAAGTCGGTC (((.(((....))).))) | -36.2 | 59.6
GACAGAGCGAAAGCTGTC (((..(((....)))))) | -18.3 | 46.7
